Experimental data pooled from the literature.
UGT2B7: UDP-glucuronosyltransferase 2B7 (UGT2B7, Homo sapiens, UniProt P16662)

| SMILES | target or system | assay | system | setting | endpoint | value |
| --- | --- | --- | --- | --- | --- | --- |
| O=C(O)c1cn(Cc2ccc(F)cc2)c2ccccc12 | UGT2B7 | enzyme activity, substrate |  |  | Km | 61.5 µM |
| N=C(N)NCCC[C@@H](NC(=O)[C@@H](N)Cc1ccccc1)C(=O)N[C@@H](Cc1ccccc1)C(=O)N[C@@H](CCCCN)C(N)=O |  |  | human, plasma | subcutaneous, 25 mg, patients | Tmax | 0.75 h |
| C=C1CC[C@@H]2[C@](C)(CO)[C@H](O)CC[C@@]2(C)[C@@H]1/C=C/C1=CCOC1=O | UGT2B7 | enzyme activity, inhibitor |  |  | Ki | 6.9 µM |
| Cc1ncc2n1-c1ccc(Cl)cc1C(c1ccccc1F)=NC2 |  |  | human, plasma | oral, 2 mg, single dose | Tmax | 0.67 h |
| CC(=C/C=C/C(C)=C/C(=O)O)/C=C1\CCCc2ccccc21 |  |  | human, plasma | oral, 10 mg, single dose, fasted, healthy volunteers | Tmax | 2.08 h |
| Cl.Cl.O=C(CCN1CCCCC1)c1ccc(-c2ccc(C(=O)CCN3CCCCC3)cc2)cc1 |  |  | Sprague-Dawley rat, plasma | oral, 25 mg/kg | MRT(0-t) | 4.51 h |
| CC(C)C[C@@H]1NC(=O)[C@H](CC(=O)O)NC(=O)[C@H](Cc2ccccc2)NC(=O)[C@H](Cc2c[nH]cn2)NC(=O)[C@H]([C@@H](C)O)NC(=O)[C@H](Cc2ccccc2)NC(=O)[C@@H](NC(=O)[C@H](C)NC(=O)COCCOCCNC(=O)COCCOCCNC(=O)CC[C@H](NC(=O)CCCCCCCCCCCCCCCCC(=O)O)C(=O)O)CSSC[C@@H](C(=O)O)NC(=O)[C@H](Cc2ccccc2)NC(=O)[C@@H]2CCCN2C(=O)[C@H](Cc2c[nH]c3ccccc23)NC(=O)[C@H](CC(C)C)NC1=O |  |  | male Sprague-Dawley rat, plasma | intravenous, 2 nmol/kg | MRT | 5.42 h |
| C[C@@H](c1ccc2nccn2c1)n1nnc2ncc(-c3cnn(C)c3)nc21 |  |  | human, plasma | oral, 600 mg | Tmax | 4 h |
| CSCC[C@H](NC(=O)COCCOCCNC(=O)COCCOCCNC(=O)CC[C@H](NC(=O)CCCCCCCCCCCCCCCCC(=O)O)C(=O)O)C(=O)N[C@H]1CSSC[C@@H](C(=O)NCC(=O)N[C@@H](CO)C(=O)NCC(=O)N[C@@H](CO)C(=O)N[C@@H](CC(=O)O)C(=O)N[C@@H](Cc2ccc(O)cc2)C(=O)N[C@@H](CCCCN)C(=O)N[C@@H](CC(=O)O)C(=O)N[C@@H](CC(=O)O)C(=O)N[C@@H](CC(=O)O)C(=O)N[C@@H](CC(=O)O)C(=O)N[C@@H](CCCCN)C(N)=O)NC(=O)[C@H](Cc2ccccc2)NC(=O)[C@@H]2CCCN2C(=O)[C@H](Cc2c[nH]c3ccccc23)NC(=O)[C@H](CC(C)C)NC(=O)[C@H](CCSC)NC(=O)[C@H](Cc2c[nH]cn2)NC(=O)[C@H](Cc2ccccc2)NC(=O)[C@H](Cc2c[nH]cn2)NC(=O)[C@H]([C@@H](C)O)NC(=O)[C@H](Cc2ccccc2)NC1=O |  |  | male Sprague-Dawley rat, plasma | intravenous | MRT | 13.7 h |
| CN(C)CCc1c[nH]c2ccccc12 |  |  | human, plasma | intravenous, 9 mg, healthy volunteers, infusion | Tmax | 0.16 h |
